Records with an inconclusive call do not appear. The source made the active and inactive calls.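 Rule for the calls: active = compounds raising caspase signal whose fitted half-max concentration is within ten times the top valid dose; inconclusive = flat curve with moderate caspase rise, or unreliable fit; inactive = flat near zero, too weak, or opposite direction.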
Key:
[1] = caspase activation in Mcl1-dependent HMC1-8 cells, dose response, selectivity assay for A1 inhibitor project, cell-based, CaspaseGlo luminescence, dry powder (AID 488885); details: HMC1-8 (Mcl1-dependent) caspase activation, CaspaseGlo luminescence, 4 h; at 150 µM (top of the series)
Procedure, shortened: (§1)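 Compound dosing: pin-transferred compound; material: Low-A1 HMC 1-8 human cancer cells; timing: 4 h compound exposure at 37 °C, then 1 h CaspaseGlo; measured by: luminescence with CaspaseGlo reagent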

[2] = test system: HMC1-8 (Mcl1-dependent) caspase activation, CaspaseGlo luminescence, 4 h; assay: as above
Procedure, shortened: as §1

| Structure (SMILES) | caspase activation [1] | AC50 [2] [µM] |
| --- | --- | --- |
| C/C1=C/C(=O)O[C@@H]2C[C@@H](CC[C@H](C)/C=C\CC1)O[C@@](O)(C1CSC(=O)N1)C2 (stereo not given in full) | 3.84% (inactive) |  |
| O=C(Oc1cccc(/C=N/Nc2nc(Nc3ccccc3)nc(N3CCOCC3)n2)c1)c1ccco1 | 3.81% (inactive) |  |
| C=C1[C@@H](C)[C@H]2[C@H](Cc3ccccc3)NC(=O)[C@]23[C@H](OC(C)=O)/C=C/[C@](C)(O)C(=O)[C@@H](C)C/C=C/[C@H]3[C@@H]1O | -0.0184% (inactive) |  |
| COc1cc(/C=C(/C#N)c2nc3ccccc3[nH]2)ccc1OCC(=O)Nc1ccccc1C(C)C | 13.5% (inactive) |  |
| Cc1ccc(Sc2c([N+](=O)[O-])c(=O)n(C)c3ccccc23)cc1 | -9.5% (inactive) |  |
| CC(=O)OC(C)(C)/C=C/C(=O)[C@](C)(O)C1[C@H](O)C[C@@]2(C)C3CC=C4C(C[C@H](O)C(=O)C4(C)C)[C@]3(C)C(=O)C[C@]12C (stereo not given in full) | 17.2% (inactive) |  |
| CC(C)(C)n1nc(-c2ccc(Cl)cc2)c2c(N)ncnc21 |  | 44.9 |
| Cn1c(=NC(=O)CCl)sc2ccccc21 | -4.38% (inactive) |  |
| O=C(CCl)N=c1sccn1Cc1ccccc1Cl | -18.4% (inactive) |  |
| C=C1[C@@H](C)[C@H]2[C@H](Cc3ccccc3)NC(=O)[C@]23OC(=O)/C=C\[C@H](O)CCC[C@@H](C)C/C=C/[C@H]3[C@@H]1O | 4.5% (inactive) |  |
